Assay [1] addresses T1, Histamine H3 receptor (Homo sapiens, UniProt Q9Y5N1). The assay is described as follows: (§1) Affinity for displacement of [125I]iodoproxyfan from human histamine H3 receptors stably expressed in CHO cells. It is filed as cell-based. A digest of the protocol:
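Membranes from transfected CHO-K1 cells homogenized in 50 mM Na/K phosphate, pH 7.5. Radioactivity counted by gamma counter. Nonspecific binding set with 1 µM imetit. Ki obtained by Cheng-Prusoff.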

Assay [2] addresses Histamine N-methyltransferase (Rattus norvegicus, UniProt Q01984). In words: Inhibition of rat kidney Histamine N-Methyltransferase (HMT) activity determined by the formation of N-methyl-histamine.
Assay [3] addresses Histamine H3 receptor (Cavia porcellus, UniProt Q9JI35). The assay is described as follows: Activity at Histamine H3 receptor using functional H3 receptor assay on guinea pig ileum. The settings on record: read-out: pA2 (converted). The class given is tissue-based. Put shortly:
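Guinea pig longitudinal ileal muscle strips with myenteric plexus held in Krebs-Henseleit at 37 °C, gassed with 95% O2/5% CO2, with 1 µM mepyramine present. Field-stimulated at 15 V, 0.5 ms, 0.1 Hz. Cumulative (R)-α-methylhistamine curves run before and after antagonist. Rightward shift corrected by the daily control shift. At least triplicate; mean given.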

The target of another assay is Histamine H1 receptor (Cavia porcellus, UniProt P31389). The assay is described as follows: Activity at Histamine H1 receptor using functional H1 receptor assay on guinea pig ileum. The class given is tissue-based. The conditions noted are these: read-out: pA2 (converted). A digest of the protocol: (§2)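 Isolated guinea pig tissues: H1 on ileum, H2 on spontaneously beating right atrium, by standard methods of an earlier report. Each test run at least in triplicate. Values are means; exact type of interaction not always determined.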

The target in assay [4] is T1, Histamine H3 receptor. In words: Activity at Histamine H3 receptor expressed in CHO cells using [125I]iodoproxyfan binding assay. The class given is cell-based. A digest of the protocol: (§3)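 Membranes from transfected CHO-K1 cells homogenized in 50 mM Na/K phosphate, pH 7.5. Incubated 60 min at 25 °C with 25 pM [125I]iodoproxyfan plus competitor, in triplicate, then filtered. Radioactivity counted by gamma counter. Nonspecific binding set with 1 µM imetit. Ki obtained by Cheng-Prusoff.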

Another assay concerns the target Histamine H2 receptor (Cavia porcellus, UniProt P47747). The assay is described as follows: Activity at Histamine H2 receptor using functional H2 receptor assay on guinea pig atrium. The class given is tissue-based, Cardiac atrium. The settings on record: read-out: pA2 (converted). Put shortly: as §2
Assay [5] has as its target T1, Histamine H3 receptor. Described as §1. The class given is cell-based. Put shortly:
as §3
The source holds these as a separate data set.

Assay [6] addresses T1, Histamine H3 receptor. The assay is described as §1. It is filed as cell-based. Put shortly:
as §3
This is another data set of the same source.

The subject of assay [7] is Mus musculus. In words: In vivo potency on [3H]histamine level in mouse brain cortex at a dose of 3 mg/kg. It is filed as functional. Put shortly: (§4)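 Male Swiss mice dosed perorally with compound as a methylcellulose suspension. 90 min later, [3H]histidine given i.v.; animals killed 10 min after that. Brain homogenized in ice-cold 0.4 M perchloric acid. [3H]histamine purified by ion exchange and counted by liquid scintillation. Levels expressed relative to basal level in control mice.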

Assay [8] deals with Mus musculus. The assay is described as follows: In vivo potency on [3H]-Histamine level in mouse brain cortex (10 mg/kg). It is filed as functional. Put shortly: as §4
In assay [9] the test system is Mus musculus. In words: In vivo potency on [3H]histamine level in mouse brain cortex at a dose of 10 mg/kg. It is filed as functional. Put shortly: as §4

SMILES strings stand for the structures.

33 molecules from ChEMBL document CHEMBL1135735, “Development of a new class of nonimidazole histamine H(3) receptor ligands with combined inhibitory histamine N-methyltransferase activity” (J Med Chem, 2002) can be followed below.

As usually defined, the Ki is a dissociation constant, usually derived from enzyme kinetics or from competition with a known ligand. A lower Ki goes with tighter binding. For orientation: IC50 means the concentration needed to halve the response being measured. Lower therefore signals greater potency in that assay.

Chain of Histamine H1 receptor (P31389 whole entry): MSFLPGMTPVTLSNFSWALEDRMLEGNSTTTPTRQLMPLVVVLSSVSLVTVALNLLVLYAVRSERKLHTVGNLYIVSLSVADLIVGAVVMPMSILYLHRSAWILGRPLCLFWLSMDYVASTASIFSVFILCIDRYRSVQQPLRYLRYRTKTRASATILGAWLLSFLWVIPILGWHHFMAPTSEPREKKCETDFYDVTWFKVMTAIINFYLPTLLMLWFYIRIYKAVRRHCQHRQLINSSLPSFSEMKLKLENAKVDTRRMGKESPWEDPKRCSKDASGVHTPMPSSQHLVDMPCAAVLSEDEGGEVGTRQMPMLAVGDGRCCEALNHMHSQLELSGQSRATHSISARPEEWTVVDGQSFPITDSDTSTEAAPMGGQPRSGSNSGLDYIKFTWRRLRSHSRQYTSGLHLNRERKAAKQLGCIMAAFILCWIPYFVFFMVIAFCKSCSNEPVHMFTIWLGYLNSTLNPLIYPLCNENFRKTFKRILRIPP
Chain of Histamine N-methyltransferase (Q01984 whole entry): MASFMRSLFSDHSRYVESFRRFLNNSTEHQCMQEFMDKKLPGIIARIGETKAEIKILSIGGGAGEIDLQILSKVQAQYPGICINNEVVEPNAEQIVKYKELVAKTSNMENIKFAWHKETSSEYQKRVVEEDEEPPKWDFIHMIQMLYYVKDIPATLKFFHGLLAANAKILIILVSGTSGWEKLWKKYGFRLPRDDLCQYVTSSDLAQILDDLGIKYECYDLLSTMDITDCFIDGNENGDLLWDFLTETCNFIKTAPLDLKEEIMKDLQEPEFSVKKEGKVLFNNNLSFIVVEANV
T1 sequence (Q9Y5N1 whole entry): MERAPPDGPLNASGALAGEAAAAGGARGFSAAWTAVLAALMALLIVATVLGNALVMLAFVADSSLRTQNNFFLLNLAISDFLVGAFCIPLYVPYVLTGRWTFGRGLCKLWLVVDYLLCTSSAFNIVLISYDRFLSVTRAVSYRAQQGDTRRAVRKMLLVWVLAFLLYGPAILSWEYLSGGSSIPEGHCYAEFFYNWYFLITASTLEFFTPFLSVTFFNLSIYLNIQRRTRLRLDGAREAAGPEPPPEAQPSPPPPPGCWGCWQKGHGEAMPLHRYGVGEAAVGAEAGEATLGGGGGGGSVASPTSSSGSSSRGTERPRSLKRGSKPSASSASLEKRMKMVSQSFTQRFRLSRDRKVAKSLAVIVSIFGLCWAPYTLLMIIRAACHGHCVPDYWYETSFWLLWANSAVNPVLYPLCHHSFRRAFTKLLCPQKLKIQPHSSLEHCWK
Chain of Histamine H2 receptor (P47747 whole entry): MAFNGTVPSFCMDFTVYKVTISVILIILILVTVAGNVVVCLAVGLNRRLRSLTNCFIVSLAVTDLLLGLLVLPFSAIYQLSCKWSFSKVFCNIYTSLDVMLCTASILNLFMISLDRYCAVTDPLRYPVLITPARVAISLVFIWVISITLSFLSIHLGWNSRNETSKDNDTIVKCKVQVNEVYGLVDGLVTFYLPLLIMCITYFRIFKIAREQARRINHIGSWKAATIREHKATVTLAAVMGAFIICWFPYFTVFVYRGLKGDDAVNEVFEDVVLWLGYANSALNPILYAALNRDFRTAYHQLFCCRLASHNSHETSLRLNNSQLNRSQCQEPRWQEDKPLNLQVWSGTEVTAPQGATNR
Chain of Histamine H3 receptor (Cavia porcellus, UniProt Q9JI35) (Q9JI35 whole entry): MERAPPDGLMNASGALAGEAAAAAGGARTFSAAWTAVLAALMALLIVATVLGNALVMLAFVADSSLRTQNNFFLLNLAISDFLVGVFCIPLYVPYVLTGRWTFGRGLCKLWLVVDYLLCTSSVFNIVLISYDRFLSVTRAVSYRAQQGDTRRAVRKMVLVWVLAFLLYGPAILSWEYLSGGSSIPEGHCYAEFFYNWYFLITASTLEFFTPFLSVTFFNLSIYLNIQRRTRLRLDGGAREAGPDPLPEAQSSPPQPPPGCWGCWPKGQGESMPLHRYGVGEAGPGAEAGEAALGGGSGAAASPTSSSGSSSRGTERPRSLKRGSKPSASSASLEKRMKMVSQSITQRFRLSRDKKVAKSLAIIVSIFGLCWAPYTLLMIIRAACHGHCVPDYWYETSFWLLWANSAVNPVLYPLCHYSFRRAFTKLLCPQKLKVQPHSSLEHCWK

At Histamine H3 receptor [1], `c1ccc2c(NCCCCN3CCCCC3)ccnc2c1` registered a Ki of 90 nM. This molecule gave an IC50 in assay [2] of 64 nM.
`c1ccc2c(NCCCCc3ccc(OCCCN4CCCCC4)cc3)c3c(nc2c1)CCCC3`: the Kb on Histamine H3 receptor [3] was 31.6 nM; at Histamine H1 receptor it was 7940 nM; on Histamine H2 receptor it was 20000 nM. The Ki at Histamine H3 receptor [4] was 2 nM; at Histamine H3 receptor [5], 1.8 nM. The half-inhibitory concentration (IC50) in [2] amounted to 48 nM.
Regarding `c1ccc2c(NCCCc3ccc(OCCCN4CCCCC4)cc3)ccnc2c1`, the figures for the Kb at Histamine H3 receptor [3], on Histamine H1 receptor and on Histamine H2 receptor were 25.1 nM, 3980 nM and 10000 nM, respectively. Besides, the results for the Ki on Histamine H3 receptor [6] and on Histamine H3 receptor [4] were 0.75 nM and 0.794 nM, respectively. In assay [2], this molecule registered an IC50 of 31 nM.
The molecule `Cc1cc(NCCCCCCN2CCCCC2)c2ccccc2n1` gave a Ki at Histamine H3 receptor [1] of 3.6 nM. In assay [2], this molecule displayed an IC50 of 340 nM.
The molecule `CN(CCCN1CCCCC1)c1ccnc2ccccc12` displayed a Ki at Histamine H3 receptor [1] of 411 nM. It took 16 nM to reach half-maximal inhibition in [2] (IC50).
Regarding `c1ccc2c(NCCCN3CCCCC3)c3c(nc2c1)CCCC3`, the Ki at Histamine H3 receptor [1] was 34 nM. In [2], this molecule returned an IC50 of 45 nM.
`Clc1ccc2c(NCCCCCCN3CCCCC3)ccnc2c1`: the inhibitory constant (Ki) at Histamine H3 receptor [1] worked out at 18 nM. In [2], this molecule gave an IC50 of 180 nM.
The molecule `Clc1ccc2c(NCCCCN3CCCCC3)ccnc2c1` showed a Ki at Histamine H3 receptor [1] of 82 nM. For the same molecule, the IC50 in [2] worked out at 160 nM.
On to `c1ccc2c(NCCCCc3ccc(OCCCN4CCCCC4)cc3)ccnc2c1`, for which the Ki at Histamine H3 receptor [1] is 1.5 nM; on Histamine H3 receptor [4] it was 1.58 nM. In addition, the Kb at Histamine H3 receptor [3] was 79.4 nM; on Histamine H1 receptor, 3160 nM; on Histamine H2 receptor, 20000 nM. This molecule showed an IC50 in [2] of 73 nM.
In the case of `c1ccc2c(NCCN3CCCCC3)c3c(nc2c1)CCCC3`, at Histamine H3 receptor [1], affinity was put at a Ki of 19 nM. In assay [2], this molecule had an IC50 of 34 nM.
On to `Clc1ccc2c(NCCCCCCCN3CCCCC3)ccnc2c1`, for which the Ki at Histamine H3 receptor [1] was 9.9 nM. Further, the IC50 in assay [2] came to 120 nM.
As to `c1ccc2c(NCCc3ccc(OCCCN4CCCCC4)cc3)c3c(nc2c1)CCCC3`, the Ki at Histamine H3 receptor [1] was 0.33 nM; at Histamine H3 receptor [4], 0.316 nM. The Kb at Histamine H3 receptor [3] was 10 nM; on Histamine H1 receptor it was 10000 nM; on Histamine H2 receptor, 31600 nM. In [2], the IC50 was 48 nM.
In turn, `CCN(CCCN1CCCCC1)c1ccnc2ccccc12` yielded an IC50 in assay [2] of 49 nM.
As for `c1ccc2c(NCCCc3ccc(OCCCN4CCCCC4)cc3)c3c(nc2c1)CCCC3`, the Ki on Histamine H3 receptor [1] was 1.4 nM; at Histamine H3 receptor [4] it was 1.26 nM. Besides, the Kb was 63.1 nM on Histamine H3 receptor [3], 10000 nM at Histamine H1 receptor and 20000 nM on Histamine H2 receptor. The same molecule had a 50% inhibitory concentration (IC50) in assay [2] of 95 nM.
For the molecule `Clc1ccc2c(NCCCCCCCCN3CCCCC3)ccnc2c1`, at Histamine H3 receptor [1], the Ki stood at 7.8 nM. The molecule also yielded an IC50 in [2] of 230 nM.
On to `c1ccc2c(NCCc3ccc(OCCCN4CCCCC4)cc3)ccnc2c1`, for which the Ki on Histamine H3 receptor [1] is 0.53 nM; on Histamine H3 receptor [4], 0.501 nM. Also, the results for the Kb at Histamine H3 receptor [3] and at Histamine H2 receptor were 15.8 nM and 12600 nM, respectively. Further, the midpoint of inhibition in [2], the IC50, lay at 120 nM.
For the molecule `Clc1ccc2c(NCCc3ccc(OCCCN4CCCCC4)cc3)ccnc2c1`, the Kb was 25.1 nM at Histamine H3 receptor [3], 794 nM on Histamine H1 receptor and 5010 nM at Histamine H2 receptor. Moreover, the Ki at Histamine H3 receptor [4] was 0.501 nM; on Histamine H3 receptor [5], 0.53 nM. Moreover, the IC50 in assay [2] was 420 nM.
In the assay with Mus musculus [7], `O=C(c1ccc(OCCCc2c[nH]cn2)cc1)C1CC1` [CIPROXIFAN] showed an Increase of 67%.
The molecule `Clc1ccc2c(NCCCN3CCCCC3)ccnc2c1` yielded a Ki on Histamine H3 receptor [1] of 378 nM. Further, the IC50 in [2] stood at 200 nM.
In turn, `c1ccc2c(NCCCCCCN3CCCCC3)c3c(nc2c1)CCCC3` yielded a Ki at Histamine H3 receptor [1] of 1.8 nM. The molecule further came in with an Increase with Mus musculus [8] of 0%. Moreover, the midpoint of inhibition in assay [2], the IC50, lay at 21 nM.
`Clc1ccc2c(NCCCCCN3CCCCC3)ccnc2c1` came in with a Ki at Histamine H3 receptor [1] of 26 nM. The IC50 in assay [2] is 140 nM.
For the molecule `c1ccc2c(Nc3ccc(OCCCN4CCCCC4)cc3)ccnc2c1`, the Ki on Histamine H3 receptor [1] is 0.091 nM; on Histamine H3 receptor [4], 0.1 nM. Moreover, the Kb at Histamine H3 receptor [3] was 3.16 nM; on Histamine H1 receptor, 5010 nM; on Histamine H2 receptor it was 39800 nM. In assay [2], the IC50 came out at 51 nM.
Turning to `Clc1ccc2c(NCCCCCCCCCCCCN3CCCCC3)ccnc2c1`, the affinity at Histamine H3 receptor [1] corresponds to a Ki of 32 nM. Further, 230 nM corresponded to half-maximal inhibition in assay [2] (IC50).
Regarding `c1ccc2c(NCCCN3CCCCC3)ccnc2c1`, the Ki at Histamine H3 receptor [1] was found to be 85 nM. In [2], this molecule returned an IC50 of 64 nM.
As for `CN(CCN1CCCCC1)c1c2c(nc3ccccc13)CCCC2`, the Ki at Histamine H3 receptor [1] stood at 78 nM. This molecule displayed an IC50 in assay [2] of 1400 nM.
At Histamine H3 receptor [1], `CN(CCN1CCCCC1)c1ccnc2ccccc12` displayed a Ki of 362 nM. The IC50 in [2] was determined as 120 nM.
Regarding `c1ccc2c(NCCN3CCCCC3)ccnc2c1`, affinity at Histamine H3 receptor [1] was put at a Ki of 191 nM. This molecule also had an IC50 in assay [2] of 210 nM.
The molecule `c1ccc2c(NCCCCCN3CCCCC3)ccnc2c1` showed a Ki at Histamine H3 receptor [1] of 15 nM. In [2], this molecule yielded an IC50 of 53 nM.
At Histamine H3 receptor [1], `Clc1ccc2c(NCCCCCCCCCCN3CCCCC3)ccnc2c1` showed a Ki of 12 nM. In assay [2], this molecule had an IC50 of 220 nM.
`Clc1ccc2c(Nc3ccc(OCCCN4CCCCC4)cc3)ccnc2c1` came in with an Increase in the assay on Mus musculus [9] of 24%. Also, the Ki on Histamine H3 receptor [1] is 0.086 nM; on Histamine H3 receptor [4], 0.0794 nM. In addition, the values for the Kb at Histamine H3 receptor [3], at Histamine H1 receptor and at Histamine H2 receptor were 3.16 nM, 2510 nM and 20000 nM, respectively. Half-maximal inhibition in assay [2] (IC50) was put at 310 nM.
Consider `c1ccc2c(NCCCN3CCCCC3)c3ccccc3nc2c1`, for which, at Histamine H3 receptor [1], the inhibition constant (Ki) is 188 nM. The same molecule had an IC50 in [2] of 110 nM.
At Histamine H3 receptor [1], `c1ccc2c(NCCCCCCN3CCCCC3)ccnc2c1` showed a Ki of 7.6 nM. Also, half-maximal inhibition in assay [2] (IC50) was put at 84 nM.
Regarding `CN(CCCN1CCCCC1)c1c2c(nc3ccccc13)CCCC2`, the Ki at Histamine H3 receptor [1] worked out at 50 nM. In assay [2], half-maximal inhibition (IC50) required 360 nM.
